# How the values were obtained:
# Clostridioides difficile [1] = test: Antibacterial activity against Clostridioides difficile clinical isolate China; format: functional
# [2] = Drug distribution in Sprague-Dawley rat ascites fluid measured at 6 hrs; format: ADME, tissue-based, Ascitic fluid; details: read-out: Ct
# How it was run: (§1)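 Sprague–Dawley rats were dosed with TNP-2198. Concentrations were measured in plasma (ng/mL) and in tissues or contents (ng/g) at 0.5, 2, 6, 12 and 24 h after dosing. Values below the limit of quantification are reported as BLOQ.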
# [3] = Volume of distribution at steady state in C57BL/6 mouse at 5 mg/kg, iv; format: ADME, organism-based; details: in vivo, read-out: Vdss
# [4] = Drug distribution in Sprague-Dawley rat ascites fluid measured at 2 hrs; format: ADME, tissue-based, Ascitic fluid; details: read-out: Ct; how it was run: as §1
# [5] = Drug distribution in Sprague-Dawley rat ascites fluid measured at 12 hrs; format: ADME, tissue-based, Ascitic fluid; details: read-out: Ct; how it was run: as §1
# Clostridioides difficile [6] = test: Resistance development in Clostridioides difficile MMX 4381 assessed as spontaneous resistance frequency using at 1.23 x 10^9 CFU inoculum at 0.5 ug/ml; format: functional; details: dose 0.5 µg/ml
# Helicobacter pylori [7] = test: Antibacterial activity against Helicobacter pylori infected in C57/BL6 mouse assessed as bacterial load in stomach at 15 mg/kg administered twice daily via oral gavage starting from 7 days post inoculation and administered for 7 days (reference value: 5.25 log10CFU); format: functional; details: time 7 day
# [8] = Half life in C57BL/6 mouse at 20 mg/kg, po; format: ADME, organism-based; details: in vivo
# How it was run: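 Single-dose PK of TNP-2198 was run in C57BL/6 mice (IV 5 mg/kg; PO 20 mg/kg) and beagle dogs (IV 5 mg/kg; PO 25 mg/kg). Terminal half-life (h) was derived from plasma profiles, together with Tmax, Vdss, CL, AUC and oral bioavailability.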
# [9] = Tmax in Beagle dog at 25 mg/kg, po; format: ADME, organism-based, Canis lupus familiaris; details: in vivo
# [10] = Drug distribution in Sprague-Dawley rat stomach content measured at 0.5 hrs; format: ADME, tissue-based; details: read-out: Ct; how it was run: as §1
# Bifidobacterium breve = test: Antibacterial activity against Bifidobacterium ATCC 15698; format: functional
# [11] = Drug distribution in Sprague-Dawley rat large intestine tissue measured at 6 hrs; format: ADME, tissue-based; details: read-out: Ct; how it was run: as §1
# Fusobacterium nucleatum = test: Antibacterial activity against Fusobacterium nucleatum ATCC 10953; format: functional
# Clostridioides difficile [12] = test: Resistance development in Clostridioides difficile MMX 4381 assessed as mutation prevention concentration using at 1.90 x 10^8 CFU inoculum; format: functional; details: dose 0.5 µg/ml
# [13] = Drug distribution in Sprague-Dawley rat plasma measured at 0.5 hrs; format: ADME, cell-free; how it was run: as §1
# [14] = Drug distribution in Sprague-Dawley rat stomach content measured at 6 hrs; format: ADME, tissue-based; details: read-out: Ct; how it was run: as §1
# [15] = Volume of distribution at steady state in Beagle dog at 5 mg/kg, iv; format: ADME, organism-based, Canis lupus familiaris; details: in vivo, read-out: Vdss
# Helicobacter pylori [16] = test: Antibacterial activity against rifampicin-resistant Helicobacter pylori CB1614 harboring rpoBL525I/D530N mutant measured after 5 days by agar dilution method; format: functional; details: CB1614, 120 h, time 5 day
# How it was run: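 Agar dilution per CLSI. Wild-type ATCC 700392 (CB1531) and its derivatives carry defined resistance determinants. Drugs, alone or in 1:1 molar mixtures, were diluted 2-fold from 100× stocks into Mueller–Hinton agar with aged (≥2 weeks) sheep blood (5% v/v). MIC read after 5 days at 35 °C under microaerobic conditions from a campylobacter gas-generating system.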
# [17] = Drug distribution in Sprague-Dawley rat stomach content measured at 2 hrs; format: ADME, tissue-based; details: read-out: Ct; how it was run: as §1
# Helicobacter pylori [18] = test: Resistance development in Helicobacter pylori MMX 3719 assessed as spontaneous resistance frequency using at 1.90 x 10^8 CFU inoculum at 4 ug/ml; format: functional; details: dose 4 µg/ml
# How it was run: (§2)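 H. pylori MMX 3719 exposed to 0.5, 1, 2 and 4 µg/mL drug with an inoculum of 1.90×10^8 CFU at each level. Two independent tests were run, and resistant colonies were counted and averaged. A spontaneous resistance frequency was reported for each concentration, and the MPC was taken across the concentrations tested.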
# Clostridium sporogenes = test: Antibacterial activity against Clostridium sporogenes ATCC 19404; format: functional
# [19] = Drug distribution in Sprague-Dawley rat vaginal tissue measured at 24 hrs; format: ADME, tissue-based, Vagina; details: in vivo, BLD = below limit of detection; how it was run: as §1
# Gardnerella vaginalis [20] = test: Resistance development in Gardnerella vaginalis MMX 5973 assessed as spontaneous resistance frequency using at 4.50 x 10^8 CFU inoculum at 0.5 ug/ml; format: functional; details: dose 0.5 µg/ml
# How it was run: (§3)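 Resistant colonies were counted at each drug concentration in two separate tests (test 1, test 2) and averaged. The spontaneous resistance frequency was taken from the mean colony count relative to the inoculum plated. Drug levels tested were 0.5, 1, 2 and 4 µg/mL, and a mutation prevention concentration (MPC) was also reported.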
# Clostridioides difficile [21] = test: Antibacterial activity against Clostridioides difficile CB1921 ATCC BAA1382 measured after 3 days; format: functional; details: CB1921 ATCC BAA1382, 72 h, time 3 day
# [22] = Drug distribution in Sprague-Dawley rat large intestine content measured at 2 hrs; format: ADME, tissue-based; details: read-out: Ct; how it was run: as §1
# [23] = Drug distribution in Sprague-Dawley rat stomach tissue measured at 0.5 hrs; format: ADME, tissue-based; details: read-out: Ct; how it was run: as §1
# Helicobacter pylori [24] = test: Antibacterial activity against Helicobacter pylori clinical isolate USA; format: functional
# [25] = Drug distribution in Sprague-Dawley rat vaginal secretion measured at 2 hrs; format: ADME, tissue-based, Vaginal fluid; details: female, read-out: Ct; how it was run: as §1
# [26] = AUC in Sprague-Dawley rat at 50 mg/kg, po; format: ADME, organism-based; design: dose 50 mg/kg, route po; details: in vivo
# How it was run: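 Plasma PK after single intravenous or oral dosing. Mice C57BL/6 at 5 mg/kg IV or 20 mg/kg PO; Sprague–Dawley rats at 10 mg/kg IV or 50 mg/kg PO; beagle dogs at 5 mg/kg IV or 25 mg/kg PO. AUC reported in ng·h/mL. Clearance from the IV arms in mL/min·kg.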
# [27] = Drug distribution in Sprague-Dawley rat large intestine content measured at 24 hrs; format: ADME, tissue-based; details: read-out: Ct; how it was run: as §1
# [28] = Tmax in C57BL/6 mouse at 20 mg/kg, po; format: ADME, organism-based; details: in vivo
# [29] = system: Porphyromonas asaccharolytica; test: Antibacterial activity against metronidazole-resistant Prevotella asaccharolytica MMX 3552; format: functional
# Helicobacter pylori [30] = test: Resistance development in Helicobacter pylori MMX 3719 assessed as spontaneous resistance frequency using at 1.90 x 10^8 CFU inoculum at 1 ug/ml; format: functional; details: dose 1 µg/ml; how it was run: as §2
# Gardnerella vaginalis [31] = test: Resistance development in Gardnerella vaginalis MMX 5973 assessed as spontaneous resistance frequency using at 4.50 x 10^8 CFU inoculum at 2 ug/ml; format: functional; details: dose 2 µg/ml; how it was run: as §3
# [32] = Tmax in Sprague-Dawley rat at 50 mg/kg, po; format: ADME, organism-based; details: in vivo
# Clostridioides difficile [33] = test: Antibacterial activity against fluoroquinolone-resistant Clostridioides difficile CB1941 harboring gyrAD71Y/T82A mutant measured after 3 days; format: functional; details: CB1941, 72 h, time 3 day
# Gardnerella vaginalis [34] = test: Antibacterial activity against Gardnerella vaginalis ATCC 49145; format: functional
# [35] = Half life in Sprague-Dawley rat at 50 mg/kg, po; format: ADME, organism-based; details: in vivo
# [36] = Drug distribution in Sprague-Dawley rat stomach tissue measured at 12 hrs; format: ADME, tissue-based; details: read-out: Ct; how it was run: as §1
# [37] = Oral bioavailability in Sprague-Dawley rat at 50 mg/kg; format: ADME, organism-based; details: in vivo
# Helicobacter pylori [38] = test: Antibacterial activity against Helicobacter pylori infected in C57/BL6 mouse assessed as bacterial load in stomach at 1 mg/kg administered twice daily via oral gavage starting from 7 days post inoculation and administered for 7 days in presence of 10 mg/kg clarithromycin and 20 mg/kg amoxicillin (reference value: 5.25 log10CFU); format: functional; details: time 7 day
smiles,measurement,setting,value
CO[C@H]1/C=C/O[C@@]2(C)Oc3c(C)c(O)c4c(c3C2=O)C2=NC3(CCN(CCn5c([N+](=O)[O-])cnc5C)CC3)NC2=C(NC(=O)/C(C)=C\C=C\[C@H](C)[C@H](O)[C@@H](C)[C@@H](O)[C@@H](C)[C@H](OC(C)=O)[C@@H]1C)C4=O [RIFASUTENIZOL],MIC,Clostridioides difficile [1],≤ 0.06 µg/mL
same,MIC90,Clostridioides difficile [1],1 µg/mL
same,concentration at 6 h,[2],3480 ng/g
same,Vd,[3],0.9 L/kg
same,concentration at 2 h,[4],5270 ng/g
same,concentration at 12 h,[5],84.5 ng/g
same,Activity,Clostridioides difficile [6],8 10^-9No_unit
same,Activity,Helicobacter pylori [7],1.94 log10CFU
same,half-life,[8],30.6 min
same,Tmax,[9],1.2 h
same,concentration at 0.5 h,[10],3.26e+06 ng/g
same,MIC,Bifidobacterium breve,0.015 µg/mL
same,concentration at 6 h,[11],3660 ng/g
same,MIC,Fusobacterium nucleatum,0.12 µg/mL
same,Activity,Clostridioides difficile [12],1 µg/mL
same,concentration at 0.5 h,[13],1700 ng/mL
same,concentration at 6 h,[14],28800 ng/g
same,Vd,[15],2.8 L/kg
same,MIC,Helicobacter pylori [16],0.125 µg/mL
same,concentration at 2 h,[17],1.75e+06 ng/g
same,Activity,Helicobacter pylori [18],<5 10^-9No_unit
same,MIC,Clostridium sporogenes,0.015 µg/mL
same,Ct,[19],Bld
same,Activity,Gardnerella vaginalis [20],<2 10^-9No_unit
same,MIC,Clostridioides difficile [21],≤ 2 ng/mL
same,concentration at 2 h,[22],1170 ng/g
same,concentration at 0.5 h,[23],113000 ng/g
same,MIC,Helicobacter pylori [24],≤ 1 ng/mL
same,MIC90,Helicobacter pylori [24],0.125 µg/mL
same,concentration at 2 h,[25],43700 ng/g
same,AUC,[26],15400 ng·h/mL
same,concentration at 24 h,[27],53.9 ng/g
same,Tmax,[28],30 min
same,MIC,[29],8 ng/mL
same,Activity,Helicobacter pylori [30],<5 10^-9No_unit
same,Activity,Gardnerella vaginalis [31],<2 10^-9No_unit
same,Tmax,[32],1.8 h
same,MIC,Clostridioides difficile [33],≤ 2 ng/mL
same,MIC,Gardnerella vaginalis [34],4 ng/mL
same,half-life,[35],56.4 min
same,concentration at 12 h,[36],114 ng/g
same,bioavailability,[37],48%
same,Activity,Helicobacter pylori [38],1.7 log10CFU

# — ChEMBL document CHEMBL5131497, “Design, Synthesis, and Characterization of TNP-2198, a Dual-Targeted Rifamycin-Nitroimidazole Conjugate with Potent Activity against Microaerophilic and Anaerobic Bacterial Pathogens” (J Med Chem, 2022)
